Measured values published in ChEMBL document CHEMBL1158348, “Aroylpropionic acid based 2,5-disubstituted-1,3,4-oxadiazoles: synthesis and their anti-inflammatory and analgesic activities” (Eur J Med Chem, 2009).

Legend:
[1] = system: Rattus norvegicus; assay: Antiinflammatory activity in po dosed Wistar rat assessed as inhibition of carrageenan-induced paw odema at dose equivalent to 20 mg/kg of ibuprofen pretreated 30 mins pre-carrageenan challenge measured after 2 hrs; format: functional
Outline: (§1)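 Rats 150–200 g, groups of six. Drug given orally as a suspension in 0.5% w/v aqueous sodium CMC; control group untreated. 30 min later, 0.1 mL of 1% carrageenan injected sub-plantar into the left hind paw. Paw volume measured by plethysmometer before treatment (V0) and at intervals (Vt). Inhibition computed from (Vt−V0) of treated vs control. Values are mean ± S.E.M.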

[2] = system: Rattus norvegicus; assay: Gastrointestinal toxicity in po dosed Wistar rat assessed ulcer index at dose equivalent to 60 mg/kg of ibuprofen after 17 hrs; format: organism-based; set-up: dose 60 mg/kg, route oral; details: in vivo
Outline: (§2)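 Wistar rats (150–200 g), groups of six, fasted 8 h, then given a single oral dose (60 mg kg-1 ibuprofen or molar equivalent of test compound; control received vehicle only). Sacrificed 17 h later with food and water available. Gastric mucosa examined under 4× binocular magnifier, scored 0–4 by lesion/ulcer number and size. Severity index = treated group mean score minus control mean score.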

[3] = system: Mus musculus; assay: Analgesic activity in po dosed Swiss albino mouse assessed as inhibition of acetic acid-induced writhing response at dose equivalent to 20 mg/kg of ibuprofen pretreated 3 hrs before acetic acid challenge; format: functional; set-up: scale not given: the % may be the effect or the level left
Outline: (§3)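 Mice 25–30 g of either sex, groups of six. Drug given orally as a suspension in 0.5% w/v aqueous sodium CMC, 3 h before 1% v/v acetic acid i.p. at 1 mL per 100 g body weight. Writhings counted over 10 min. Protection (%) = 100 − (test/control writhings × 100). Values are mean ± S.E.M., with ANOVA then t-test.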

[4] = system: Rattus norvegicus; assay: Antiinflammatory activity in po dosed Wistar rat assessed as inhibition of carrageenan-induced paw odema at dose equivalent to 20 mg/kg of ibuprofen pretreated 30 mins pre-carrageenan challenge measured after 3 hrs; format: functional; outline: as §1
[5] = system: Gastric mucosa; assay: Inhibition of lipid peroxidation assessed as malondialdehyde level per 100 mg of gastric mucosa isolated from po dosed Wistar rat treated dose equivalent to 60 mg/kg equivalent to ibuprofen by UV spectrophotometry; format: functional
Outline: (§4)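 Rats 150–200 g, groups of six, fasted 8 h, then given a single oral dose and killed 17 h later with food and water available. Gastric mucosa scraped, 100 mg homogenised in ice-cold 1.15% KCl. SDS, pH 3.5 acetate buffer and 0.8% TBA added, heated at 95 °C for 60 min. Extracted with n-butanol/pyridine 15:1, A532 read; MDA in nmol/100 mg tissue.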

[6] = system: Rattus norvegicus; assay: Antiinflammatory activity in Wistar rat assessed as inhibition of carrageenan-induced paw odema at 20 mg/kg, po pretreated 30 mins pre-carrageenan challenge measured after 4 hrs; format: functional; outline: as §1
[7] = system: Rattus norvegicus; assay: Gastrointestinal toxicity in Wistar rat assessed ulcer index at 60 mg/kg, po after 17 hrs; format: organism-based; set-up: dose 60 mg/kg, route oral; details: in vivo; outline: as §2
[8] = system: Rattus norvegicus; assay: Antiinflammatory activity in Wistar rat assessed as inhibition of carrageenan-induced paw odema at 20 mg/kg, po pretreated 30 mins pre-carrageenan challenge measured after 3 hrs; format: functional; outline: as §1
[9] = system: Mus musculus; assay: Analgesic activity in Swiss albino mouse assessed as inhibition of acetic acid-induced writhing response at 20 mg/kg, po pretreated 3 hrs before acetic acid challenge; format: functional; set-up: scale not given: the % may be the effect or the level left; outline: as §3
[10] = system: Rattus norvegicus; assay: Antiinflammatory activity in Wistar rat assessed as inhibition of carrageenan-induced paw odema at 20 mg/kg, po pretreated 30 mins pre-carrageenan challenge measured after 8 hrs; format: functional; outline: as §1
[11] = system: Gastric mucosa; assay: Inhibition of lipid peroxidation assessed as malondialdehyde level per 100 mg of gastric mucosa isolated from Wistar rat treated 60 mg/kg, po by UV spectrophotometry; format: functional; outline: as §4
[12] = system: Rattus norvegicus; assay: Antiinflammatory activity in Wistar rat assessed as inhibition of carrageenan-induced paw odema at 20 mg/kg, po pretreated 30 mins pre-carrageenan challenge measured after 2 hrs; format: functional; outline: as §1

Cc1ccc(C(=O)CCc2nnc(-c3ccc(Cl)cc3)o2)cc1
inhibition in vivo [1]: 62.7% | UI [2]: 0.98 | Activity [3]: 58.89% | inhibition in vivo [4]: 81.5% | Activity [5]: 4.25 nmol

Cc1ccc(C(=O)CCc2nnc(-c3ccc([N+](=O)[O-])cc3)o2)cc1
inhibition in vivo [1]: 52% | UI [2]: 0.95 | Activity [3]: 53.43% | inhibition in vivo [4]: 60.5% | Activity [5]: 3.95 nmol

Cc1ccc(C(=O)CCc2nnc(COc3ccccc3)o2)cc1
inhibition in vivo [1]: 25.3% | inhibition in vivo [4]: 42%

Cc1ccc(C(=O)CCc2nnc(Cc3ccccc3)o2)c(C)c1
inhibition in vivo [1]: 25.3% | inhibition in vivo [4]: 50%

O=C(CCc1nnc(-c2ccccc2Cl)o1)c1ccccc1
inhibition in vivo [1]: 26.9% | inhibition in vivo [4]: 35.8%

O=C(CCc1nnc(-c2ccc([N+](=O)[O-])cc2)o1)c1ccccc1
inhibition in vivo [1]: 40.9% | UI [2]: 0.98 | Activity [3]: 58.2% | inhibition in vivo [4]: 62.7% | Activity [5]: 4.95 nmol

COc1ccc(-c2nnc(CCC(=O)c3ccc(C)cc3C)o2)cc1
inhibition in vivo [1]: 62.7% | UI [2]: 0.65 | Activity [3]: 66.25% | inhibition in vivo [4]: 88.9% | Activity [5]: 3.79 nmol

Cc1ccc(C(=O)CCc2nnc(Cc3ccccc3)o2)cc1
inhibition in vivo [1]: 24.7% | inhibition in vivo [4]: 51.9%

Cc1ccc(C(=O)CCc2nnc(-c3ccccc3Cl)o2)cc1
inhibition in vivo [1]: 36.2% | inhibition in vivo [4]: 57.3%

Cc1ccc(C(=O)CCc2nnc(COc3ccccc3)o2)c(C)c1
inhibition in vivo [1]: 27.6% | inhibition in vivo [4]: 45.7%

Cc1ccc(C(=O)CCc2nnc(-c3ccc([N+](=O)[O-])cc3)o2)c(C)c1
inhibition in vivo [1]: 40% | UI [2]: 0.87 | Activity [3]: 47.2% | inhibition in vivo [4]: 69.1% | Activity [5]: 4.42 nmol

Cc1ccc(C(=O)CCc2nnc(-c3ccccc3)o2)c(C)c1
inhibition in vivo [1]: 36% | inhibition in vivo [4]: 58%

O=C(CCc1nnc(COc2ccc3ccccc3c2)o1)c1ccccc1
inhibition in vivo [1]: 29.8% | inhibition in vivo [4]: 51%

Cc1ccc(C(=O)CCc2nnc(-c3ccccc3Cl)o2)c(C)c1
inhibition in vivo [1]: 33.5% | UI [2]: 0.89 | Activity [3]: 56.8% | inhibition in vivo [4]: 60.5% | Activity [5]: 4.15 nmol

COc1ccc(-c2nnc(CCC(=O)c3ccc(C)cc3)o2)cc1OC
inhibition in vivo [1]: 53.3% | UI [2]: 0.87 | Activity [3]: 62.39% | inhibition in vivo [4]: 72.6% | Activity [5]: 3.85 nmol

COc1ccc(-c2nnc(CCC(=O)c3ccc(C)cc3C)o2)cc1OC
inhibition in vivo [1]: 58.7% | UI [2]: 1.12 | Activity [3]: 56.1% | inhibition in vivo [4]: 75.3% | Activity [5]: 5.12 nmol

Cc1ccc(C(=O)CCc2nnc(COc3cccc4ccccc34)o2)cc1
inhibition in vivo [1]: 24% | inhibition in vivo [4]: 37%

COc1ccc(-c2nnc(CCC(=O)c3ccc(C)cc3)o2)cc1
inhibition in vivo [1]: 69.3% | UI [2]: 0.7 | Activity [3]: 69.8% | inhibition in vivo [4]: 89.5% | Activity [5]: 3.15 nmol

O=C(CCc1nnc(-c2ccccc2)o1)c1ccccc1
inhibition in vivo [1]: 18.7% | inhibition in vivo [4]: 29.4%

O=C(CCc1nnc(-c2ccc(Cl)cc2)o1)c1ccccc1
inhibition in vivo [1]: 42% | UI [2]: 1.12 | Activity [3]: 63% | inhibition in vivo [4]: 81.5% | Activity [5]: 5.32 nmol

Cc1ccc(C(=O)CCc2nnc(COc3ccc4ccccc4c3)o2)cc1
inhibition in vivo [1]: 24.7% | inhibition in vivo [4]: 49.4%

Cc1ccc(C(=O)CCc2nnc(-c3ccc(Cl)cc3)o2)c(C)c1
inhibition in vivo [1]: 53.3% | UI [2]: 0.71 | Activity [3]: 60.42% | inhibition in vivo [4]: 72.6% | Activity [5]: 3.26 nmol

Cc1ccc(C(=O)CCc2nnc(-c3ccccc3)o2)cc1
inhibition in vivo [1]: 33.3% | inhibition in vivo [4]: 49.3%

CC(C)Cc1ccc(C(C)C(=O)O)cc1 (stereo unspecified) [IBUPROFEN]
inhibition in vivo at 20 mg/kg [6]: 65.5% | UI [7]: 1.95 | inhibition in vivo at 20 mg/kg [8]: 90.1% | Activity [9]: 72.5% | inhibition in vivo at 20 mg/kg [10]: 46.7% | Activity [11]: 7.51 nmol | inhibition in vivo at 20 mg/kg [12]: 80.9%
